The text below walks through data of ChEMBL document CHEMBL4270555, “Synthesis and biological evaluation of magnolol derivatives as melatonergic receptor agonists with potential use in depression” (Eur J Med Chem, 2018).

As a reminder, the EC50 is the concentration that produces a half-maximal response.

For series [1], the system named is Mus musculus. Kind of series: Increase in ratio of 5-hydroxyindole-3-acetic acid to 5-hydroxytryptamine level in Kunming mouse hypothalamus at 40 mg/kg, po treated for 7 days by HPLC-ECD analysis. Type of series: functional, organism-based. An outline of the steps:
(§1)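 Male Kunming mice (18–20 g) given vehicle or 40 mg/kg for 7 days, then killed by cervical dislocation. Frontal cortex, hippocampus, striatum, hypothalamus and thalamus dissected on ice, homogenized in ice-cold 0.2 M perchloric acid with 0.1 mM EDTA, centrifuged 15,000 rpm, 20 min, 4 °C. Supernatant analysed by HPLC-ECD at +0.50 V; phosphate/octanesulfonate mobile phase pH 3.0 with 12% methanol. Levels in ng/g, mean ± SEM.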

A short description of series [2]: Drug metabolism in Sprague-Dawley rat urine assessed as 5'-(1-hydroxyallyl)-5-propyl-2'-((2S,3R,4S,5S,6R)-3,4,5-trihydroxy-6-(hydroxymethyl)tetrahydro-2H-pyran-2-yloxy)biphenyl-2-yl hydrogen sulfate formation at 100 mg/kg, po by UPLC-IT-TOF-MS analysis. Type of series: ADME, organism-based. The following applies: in vivo. The procedure, abridged: (§2)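 Male/unspecified SD rats (n = 6) housed individually in metabolic cages, dosed orally at 100.0 mg/kg; controls given 0.5% CMC-Na orally. Plasma, urine and faeces collected. LC-IT-TOF-MS on C18 column at 30 °C, formic acid (0.05%) water/acetonitrile gradient 5–100% B over 18 min, 0.2 mL/min; positive and negative ion modes with automatic MS/MS.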

The test system of series [3] is Rattus norvegicus. Kind of series: Toxicity in Sprague-Dawley rat assessed as change in sensory nervous system responses at 2000 mg/kg, po measured continuously for first 4 hrs followed by measured every hour for next 24 hrs and at 6 hrs intervals for following 48 hrs post dose. The series is classed as organism-based. The following applies: in vivo. An outline of the steps: (§3)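 Followed OECD 425 in adult SD rats (180–220 g), three groups of six. Vehicle control received 0.5% CMC-Na orally; separate male and female groups received 2000 mg/kg orally. Endpoints observed: behaviour, breathing, cutaneous effects, sensory nervous system responses, gastrointestinal effects and deaths.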

Series [4] relates to Mus musculus. Kind of series: Increase in norepinephrine level in Kunming mouse thalamus at 40 mg/kg, po treated for 7 days by HPLC-ECD analysis. The series is classed as functional, organism-based. An outline of the steps: as §1
A short description of series [5]: Drug metabolism in Sprague-Dawley rat urine assessed as (2S,3S,4S,5R,6S)-3,4,5-trihydroxy-6-(5-(1-hydroxyallyl)-5'-(2-hydroxypropyl)-2'-methoxybiphenyl-2-yloxy)tetrahydro-2H-pyran-2-carboxylic acid formation at 100 mg/kg, po by UPLC-IT-TOF-MS analysis. Conditions: in vivo. Type of series: ADME, organism-based. An outline of the steps: as §2
The test system of series [6] is Rattus norvegicus. Kind of series: Toxicity in Sprague-Dawley rat assessed as change in gastrointestinal effects at 2000 mg/kg, po measured continuously for first 4 hrs followed by measured every hour for next 24 hrs and at 6 hrs intervals for following 48 hrs post dose. The following applies: in vivo. The series is classed as organism-based. The procedure, abridged: as §3

Series [7] is described as follows: Drug metabolism in Sprague-Dawley rat plasma assessed as 2S,3S,4S,5R,6S)-6-(5,5'-diallyl-2'-((2S,3R,4S,5S,6R)-3,4,5-trihydroxy-6-(hydroxymethyl)tetrahydro-2H-pyran-2-yloxy)biphenyl-2-yloxy)-3,4,5-trihydroxytetrahydro-2H-pyran-2-carboxylic acid formation at 100 mg/kg, po by UPLC-IT-TOF-MS analysis. The series is classed as ADME, organism-based. Conditions: in vivo. An outline of the steps: (§4)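 Rats (n = 6) housed in metabolic cages received 100.0 mg/kg orally; controls received 0.5% CMC-Na. Plasma, urine and faeces were collected and analyzed by LC-IT-TOF-MS on a C18 column at 30 °C. Gradient 5–100% acetonitrile with 0.05% formic acid over 18 min at 0.2 mL/min; positive and negative ion MS/MS.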

Series [8] is described as follows: Drug metabolism in Sprague-Dawley rat feces assessed as (2S,3R,4S,5S,6R)-2-(5'-allyl-2'-hydroxy-5-(1-hydroxyallyl)biphenyl-2-yloxy)-6-(hydroxymethyl)tetrahydro-2H-pyran-3,4,5-triol formation at 100 mg/kg, po by UPLC-IT-TOF-MS analysis. The series is classed as ADME, organism-based. The following applies: in vivo. The procedure, abridged:
as §4

Series [9] is described as follows: Drug metabolism in Sprague-Dawley rat feces assessed as (2R,2'R,3S,3'S,4S,4'S,5R,5'R,6S,6'S)-6,6'-(5,5'-diallylbiphenyl-2,2'-diyl)bis(oxy)bis(2-(hydroxymethyl)tetrahydro-2H-pyran-3,4,5-triol) formation at 100 mg/kg, po by UPLC-IT-TOF-MS analysis. The series is classed as ADME, organism-based. The following applies: in vivo. An outline of the steps: as §4
Series [10] has as its system Mus musculus. Kind of series: Effect on 5-hydroxytryptamine level in Kunming mouse hypothalamus at 40 mg/kg, po treated for 7 days by HPLC-ECD analysis. The series is classed as functional, organism-based. An outline of the steps:
as §1

Series [11] concerns Mus musculus. Kind of series: Antidepressant activity in po dosed Kunming mouse assessed as decrease in immobility time by tail suspension test. Type of series: functional. The following applies: read-out: MED. An outline of the steps:
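Male Kunming mice dosed orally at 10, 20 or 40 mg/kg, with fluoxetine and agomelatine 20 mg/kg as references. Mice were hung by the tail with tape about 1 cm from the tip, 50 cm above a box, for 6 min, isolated from sound and view. Immobility in the last 4 min was video-tracked; n = 10, mean ± SEM.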

A short description of series [12]: Drug metabolism in Sprague-Dawley rat feces assessed as 1-(5'-allyl-2'-hydroxy-6-((2S,3R,4S,5S,6R)-3,4,5-trihydroxy-6-(hydroxymethyl)tetrahydro-2H-pyran-2-yloxy)biphenyl-3-yl)prop-2-en-1-one formation at 100 mg/kg, po by UPLC-IT-TOF-MS analysis. Type of series: ADME, organism-based. The following applies: in vivo. The procedure, abridged: as §4
A short description of series [13]: Drug metabolism in Sprague-Dawley rat urine assessed as (2S,3R,4S,5S,6R)-2-(5,5'-diallyl-2'-methoxybiphenyl-2-yloxy)-6-(hydroxymethyl)tetrahydro-2H-pyran-3,4,5-triol formation at 100 mg/kg, po by UPLC-IT-TOF-MS analysis. Type of series: ADME, organism-based. Conditions: in vivo. The procedure, abridged:
as §2

Series [14] concerns the target Melatonin receptor type 1A (Homo sapiens, UniProt P48039). Kind of series: Agonist activity at human MT1 receptor expressed in HEK293 cells after 24 hrs by Fluo-8 dye-based calcium assay. The series is classed as functional, cell-based. An outline of the steps: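 Fluo-8 calcium flux in HEK293 cells stably expressing human MT1 or MT2, grown in DMEM + 10% FBS at 37 °C, seeded 4×10^4/well and incubated 24 h. Compounds in DMSO/HBSS at several concentrations; fluorescence read at room temperature (ex 485, em 525 nm). Triplicate wells, three independent experiments; EC50 by nonlinear regression.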

Activity calls are given as the source filed them. No cut-off for these calls is given here.

Chain of Melatonin receptor type 1A (P48039 whole entry): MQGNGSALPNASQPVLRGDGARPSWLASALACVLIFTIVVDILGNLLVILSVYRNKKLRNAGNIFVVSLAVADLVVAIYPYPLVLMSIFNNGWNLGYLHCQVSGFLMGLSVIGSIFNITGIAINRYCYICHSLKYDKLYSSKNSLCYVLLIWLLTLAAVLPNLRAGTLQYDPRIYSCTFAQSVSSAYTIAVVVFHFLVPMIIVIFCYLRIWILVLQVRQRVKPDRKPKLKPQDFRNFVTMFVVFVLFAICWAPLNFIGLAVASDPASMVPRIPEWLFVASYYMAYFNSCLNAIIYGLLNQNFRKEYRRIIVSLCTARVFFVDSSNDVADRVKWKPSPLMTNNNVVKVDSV

In the case of `C=CCc1ccc(O)c(-c2cc(CC=C)ccc2O[C@@H]2O[C@H](CO)[C@@H](O)[C@H](O)[C@H]2O)c1`, the result in [1] and in series [4] was Active. The Drug metabolism entry in [2] is “Metabolite_Notdetected”; in series [5], “Metabolite_Detected”; in series [7], “Metabolite_Notdetected”; in [8] it was “Metabolite_Notdetected”; in series [9], “Metabolite_Detected”; in series [12], “Metabolite_Notdetected”. Also, in series [13], the Drug metabolism result is listed as “Metabolite_Detected”. The Activity entry in series [3] and in [6] was “Non-Toxic” throughout. For the same compound, in series [10], the outcome was inactive. In addition, the minimal effective dose in series [11] worked out at 10 mg/kg. For the same compound, the EC50 in series [14] was found to be 397 µM.
